In data set [1] the target is Tyrosine-protein kinase BTK (Homo sapiens, UniProt Q06187). As to the kind of experiment: Inhibition of human recombinant BTK incubated for 5 mins by HTRF kinase assay.
For data set [2], the target named is Hepatocyte growth factor receptor (Homo sapiens, UniProt P08581). The experiment in a line: Inhibition of c-MET (unknown origin) using poly (Glu-Tyr, 4:1) substrate incubated for 60 mins by ELISA method. In a few lines:
(§1)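 ELISA on wells precoated overnight at 37 °C with 0.2 mg/mL poly(Glu-Tyr, 4:1). Kinase and 0.01 mmol/L ATP in reaction medium, plus inhibitor at various concentrations in 1% DMSO, were reacted for 60 min at 37 °C. Anti-phosphotyrosine antibody and HRP anti-mouse IgG followed, with TMB read-out stopped by 2 M H2SO4 and OD at 450 nm. IC50 came from regression of concentration/inhibition data.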
(In general: In an ELISA, binding on a coated surface is turned into a signal by an enzyme label.)

Data set [3] deals with Vascular endothelial growth factor receptor 2 (Homo sapiens, UniProt P35968). As to the kind of experiment: Inhibition of KDR (unknown origin) using poly (Glu-Tyr, 4:1) substrate incubated for 60 mins by ELISA method. The essentials:
as §1

The target of data set [4] is T1, Tyrosine-protein kinase JAK3 (Homo sapiens, UniProt P52333).
T1 sequence (P52333 whole entry): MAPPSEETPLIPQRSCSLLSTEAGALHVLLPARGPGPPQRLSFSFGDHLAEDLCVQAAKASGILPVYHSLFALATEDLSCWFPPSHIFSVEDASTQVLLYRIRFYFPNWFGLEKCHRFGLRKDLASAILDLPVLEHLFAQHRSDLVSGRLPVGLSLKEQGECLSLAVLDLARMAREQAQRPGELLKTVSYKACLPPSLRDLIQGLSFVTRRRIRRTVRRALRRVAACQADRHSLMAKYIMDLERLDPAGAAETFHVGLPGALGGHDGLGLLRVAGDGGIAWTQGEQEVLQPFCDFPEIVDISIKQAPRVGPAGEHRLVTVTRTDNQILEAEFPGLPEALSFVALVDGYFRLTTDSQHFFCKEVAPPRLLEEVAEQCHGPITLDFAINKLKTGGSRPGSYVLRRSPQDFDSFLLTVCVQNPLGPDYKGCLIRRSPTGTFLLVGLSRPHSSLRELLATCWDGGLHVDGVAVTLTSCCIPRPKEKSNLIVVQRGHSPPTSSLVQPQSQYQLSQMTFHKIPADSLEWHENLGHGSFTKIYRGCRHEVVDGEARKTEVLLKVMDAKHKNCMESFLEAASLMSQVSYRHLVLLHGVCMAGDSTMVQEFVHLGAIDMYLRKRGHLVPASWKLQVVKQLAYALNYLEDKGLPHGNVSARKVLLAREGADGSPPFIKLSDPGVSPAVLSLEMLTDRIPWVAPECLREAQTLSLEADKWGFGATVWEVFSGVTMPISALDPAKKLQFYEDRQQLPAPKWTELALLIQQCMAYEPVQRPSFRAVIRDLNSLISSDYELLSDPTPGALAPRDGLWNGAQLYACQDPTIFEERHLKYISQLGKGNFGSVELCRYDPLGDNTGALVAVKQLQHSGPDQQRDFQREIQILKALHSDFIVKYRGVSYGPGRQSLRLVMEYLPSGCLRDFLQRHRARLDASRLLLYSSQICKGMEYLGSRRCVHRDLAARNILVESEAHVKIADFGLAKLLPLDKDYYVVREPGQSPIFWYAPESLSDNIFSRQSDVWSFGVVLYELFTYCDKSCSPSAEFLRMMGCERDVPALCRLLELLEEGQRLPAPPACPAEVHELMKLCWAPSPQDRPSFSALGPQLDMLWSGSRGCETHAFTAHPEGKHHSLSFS
As to the kind of experiment: Inhibition of JAK3 (unknown origin) using poly (Glu-Tyr, 4:1) substrate incubated for 60 mins by ELISA method. The essentials:
as §1

Data set [5] concerns the target Tyrosine-protein kinase JAK2 (Homo sapiens, UniProt O60674). As to the kind of experiment: Inhibition of JAK2 (unknown origin) using poly (Glu-Tyr, 4:1) substrate incubated for 60 mins by ELISA method. In a few lines: as §1
Data set [6] in a line: AUC (0 to t) in Sprague-Dawley rat at 2.5 mg/kg, iv by LC-MS/MS method. In kind it is ADME, organism-based. Particulars: in vivo. In a few lines:
(§2)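 Male SD rats, 3 per route (180-240 g), dosed 2.5 mg/kg iv or 10 mg/kg po at 5 mL/kg. Blood was sampled from 2 min to 24 h, centrifuged at 4000 rpm for 5 min at 4 °C and protein-precipitated. Plasma was quantified by LC/MS/MS in SRM mode with an internal standard. PK parameters came from noncompartmental analysis.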

The next data set concerns Rattus norvegicus. As to the kind of experiment: Apparent volume of distribution in Sprague-Dawley rat at 10 mg/kg, po by LC-MS/MS method. In kind it is ADME, organism-based. Particulars: in vivo. In a few lines:
as §2

A short description of data set [7]: Tmax in Sprague-Dawley rat at 2.5 mg/kg, iv by LC-MS/MS method. In kind it is ADME, organism-based. The following applies: in vivo. The essentials:
as §2

A short description of data set [8]: Cmax in Sprague-Dawley rat at 10 mg/kg, po by LC-MS/MS method. The format is ADME, organism-based. The following applies: in vivo. Set-up: dose 10 mg/kg, route oral. In a few lines: as §2
Data set [9] can be described thus: Mean residence time in Sprague-Dawley rat at 10 mg/kg, po by LC-MS/MS method. Particulars: in vivo. In kind it is ADME, organism-based. The essentials:
as §2

A short description of data set [10]: Half life in Sprague-Dawley rat at 2.5 mg/kg, iv by LC-MS/MS method. In kind it is ADME, organism-based. The following applies: in vivo. The essentials: as §2
A short description of data set [11]: Oral bioavailability in Sprague-Dawley rat at 10 mg/kg by LC-MS/MS method. The format is ADME, organism-based. Particulars: in vivo. The essentials:
as §2

Data set [12] in a line: Mean residence time in Sprague-Dawley rat at 2.5 mg/kg, iv by LC-MS/MS method. The format is ADME, organism-based. The following applies: in vivo. The essentials:
as §2

Data set [13] is described as follows: Tmax in Sprague-Dawley rat at 10 mg/kg, po by LC-MS/MS method. The format is ADME, organism-based. Particulars: in vivo. The essentials: as §2
Data set [14] can be described thus: Clearance in Sprague-Dawley rat at 2.5 mg/kg, iv by LC-MS/MS method. In kind it is ADME, organism-based. Particulars: in vivo. In a few lines: as §2
A short description of data set [15]: Half life in Sprague-Dawley rat at 10 mg/kg, po by LC-MS/MS method. In kind it is ADME, organism-based. Particulars: in vivo. The essentials:
as §2

Data set [16] can be described thus: Cmax in Sprague-Dawley rat at 2.5 mg/kg, iv by LC-MS/MS method. Set-up: dose 2.5 mg/kg, route intravenous. In kind it is ADME, organism-based. Particulars: in vivo. The essentials:
as §2

Data set [17] can be described thus: Apparent volume of distribution in Sprague-Dawley rat at 2.5 mg/kg, iv by LC-MS/MS method. In kind it is ADME, organism-based. Particulars: in vivo, read-out: Vz. The essentials: as §2
Data set [18] can be described thus: Clearance in Sprague-Dawley rat at 10 mg/kg, po by LC-MS/MS method. The following applies: in vivo. In kind it is ADME, organism-based. The essentials:
as §2

Data set [19] can be described thus: AUC (0 to t) in Sprague-Dawley rat at 10 mg/kg, po by LC-MS/MS method. In kind it is ADME, organism-based. Particulars: in vivo. The essentials:
as §2

Sequence of Tyrosine-protein kinase BTK (Q06187 whole entry): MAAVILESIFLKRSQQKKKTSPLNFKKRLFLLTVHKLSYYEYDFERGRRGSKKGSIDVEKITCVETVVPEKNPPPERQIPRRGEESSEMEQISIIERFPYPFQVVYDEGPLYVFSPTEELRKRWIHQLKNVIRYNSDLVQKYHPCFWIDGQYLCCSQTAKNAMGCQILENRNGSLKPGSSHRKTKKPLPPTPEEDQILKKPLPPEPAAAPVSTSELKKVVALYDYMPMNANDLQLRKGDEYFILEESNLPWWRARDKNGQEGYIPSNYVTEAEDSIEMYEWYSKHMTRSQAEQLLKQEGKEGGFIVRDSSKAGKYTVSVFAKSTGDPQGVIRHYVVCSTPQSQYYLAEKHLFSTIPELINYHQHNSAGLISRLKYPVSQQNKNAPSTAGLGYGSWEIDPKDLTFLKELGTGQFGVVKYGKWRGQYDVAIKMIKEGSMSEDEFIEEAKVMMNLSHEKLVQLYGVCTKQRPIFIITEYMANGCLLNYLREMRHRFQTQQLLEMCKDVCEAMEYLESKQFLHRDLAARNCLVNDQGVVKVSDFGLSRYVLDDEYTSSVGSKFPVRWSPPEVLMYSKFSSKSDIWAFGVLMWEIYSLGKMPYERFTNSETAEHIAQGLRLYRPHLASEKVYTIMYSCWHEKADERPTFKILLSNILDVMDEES
Sequence of Vascular endothelial growth factor receptor 2 (P35968 whole entry): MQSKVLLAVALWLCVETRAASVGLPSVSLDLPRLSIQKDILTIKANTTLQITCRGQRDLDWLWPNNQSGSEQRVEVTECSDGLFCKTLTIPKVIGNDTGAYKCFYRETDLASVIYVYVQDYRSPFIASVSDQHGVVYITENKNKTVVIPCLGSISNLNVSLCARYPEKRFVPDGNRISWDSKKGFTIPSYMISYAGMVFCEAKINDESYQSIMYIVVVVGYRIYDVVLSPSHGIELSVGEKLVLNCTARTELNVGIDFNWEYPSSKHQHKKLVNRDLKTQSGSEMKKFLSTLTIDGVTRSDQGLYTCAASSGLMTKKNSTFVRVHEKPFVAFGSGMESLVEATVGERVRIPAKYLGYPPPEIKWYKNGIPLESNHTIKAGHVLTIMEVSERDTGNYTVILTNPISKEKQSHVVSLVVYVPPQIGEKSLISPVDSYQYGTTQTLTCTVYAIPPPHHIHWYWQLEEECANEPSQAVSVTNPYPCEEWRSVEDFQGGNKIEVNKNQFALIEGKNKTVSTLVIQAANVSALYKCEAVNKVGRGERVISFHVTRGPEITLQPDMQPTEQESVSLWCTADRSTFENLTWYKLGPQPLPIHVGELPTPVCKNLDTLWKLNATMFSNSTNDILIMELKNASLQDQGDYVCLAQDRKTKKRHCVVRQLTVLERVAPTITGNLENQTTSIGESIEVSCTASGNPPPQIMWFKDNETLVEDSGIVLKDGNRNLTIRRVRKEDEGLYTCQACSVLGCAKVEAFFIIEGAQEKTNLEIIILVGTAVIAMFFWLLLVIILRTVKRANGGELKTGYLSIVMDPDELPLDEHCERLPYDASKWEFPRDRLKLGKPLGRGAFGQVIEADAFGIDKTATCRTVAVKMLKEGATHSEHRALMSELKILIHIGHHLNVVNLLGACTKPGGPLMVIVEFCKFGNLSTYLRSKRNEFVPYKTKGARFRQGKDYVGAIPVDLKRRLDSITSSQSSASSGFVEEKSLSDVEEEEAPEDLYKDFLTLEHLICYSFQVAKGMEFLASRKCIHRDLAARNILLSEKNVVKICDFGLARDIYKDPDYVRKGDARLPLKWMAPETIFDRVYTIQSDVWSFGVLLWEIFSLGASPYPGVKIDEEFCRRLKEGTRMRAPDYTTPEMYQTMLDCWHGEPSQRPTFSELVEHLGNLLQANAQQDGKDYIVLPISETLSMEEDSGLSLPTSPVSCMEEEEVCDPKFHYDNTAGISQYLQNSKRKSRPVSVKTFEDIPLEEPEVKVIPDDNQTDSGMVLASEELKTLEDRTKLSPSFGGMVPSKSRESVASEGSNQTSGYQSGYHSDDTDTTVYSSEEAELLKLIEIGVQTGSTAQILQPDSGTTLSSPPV
Sequence of Tyrosine-protein kinase JAK2 (O60674 whole entry): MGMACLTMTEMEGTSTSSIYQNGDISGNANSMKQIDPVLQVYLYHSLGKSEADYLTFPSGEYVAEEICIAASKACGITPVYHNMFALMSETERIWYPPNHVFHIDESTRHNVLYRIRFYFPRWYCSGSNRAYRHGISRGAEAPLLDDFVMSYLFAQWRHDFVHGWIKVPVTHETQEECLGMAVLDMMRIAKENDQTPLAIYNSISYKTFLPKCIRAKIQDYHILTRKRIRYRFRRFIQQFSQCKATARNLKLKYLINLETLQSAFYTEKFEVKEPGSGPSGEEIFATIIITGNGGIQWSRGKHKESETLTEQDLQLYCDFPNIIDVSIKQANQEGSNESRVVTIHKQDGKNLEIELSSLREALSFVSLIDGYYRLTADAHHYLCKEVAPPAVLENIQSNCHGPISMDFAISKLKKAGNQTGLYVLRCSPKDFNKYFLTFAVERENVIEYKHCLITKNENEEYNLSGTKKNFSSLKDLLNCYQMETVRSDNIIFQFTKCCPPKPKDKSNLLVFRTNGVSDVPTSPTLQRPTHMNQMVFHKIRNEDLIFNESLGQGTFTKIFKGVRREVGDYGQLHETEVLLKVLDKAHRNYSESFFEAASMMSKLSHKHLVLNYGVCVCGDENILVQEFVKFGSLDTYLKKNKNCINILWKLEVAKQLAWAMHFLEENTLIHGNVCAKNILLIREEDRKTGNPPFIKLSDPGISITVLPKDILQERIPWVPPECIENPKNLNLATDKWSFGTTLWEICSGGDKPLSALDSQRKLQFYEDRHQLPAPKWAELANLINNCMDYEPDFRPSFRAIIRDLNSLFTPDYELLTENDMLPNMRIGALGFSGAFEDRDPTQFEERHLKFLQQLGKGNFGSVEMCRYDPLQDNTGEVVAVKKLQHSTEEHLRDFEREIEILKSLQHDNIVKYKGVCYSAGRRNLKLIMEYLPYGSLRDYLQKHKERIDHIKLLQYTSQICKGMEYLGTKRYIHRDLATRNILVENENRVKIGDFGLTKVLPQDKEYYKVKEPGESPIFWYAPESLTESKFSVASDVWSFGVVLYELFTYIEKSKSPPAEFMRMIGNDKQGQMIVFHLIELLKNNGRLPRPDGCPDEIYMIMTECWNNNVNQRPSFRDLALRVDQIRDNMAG
Sequence of Hepatocyte growth factor receptor (P08581 whole entry): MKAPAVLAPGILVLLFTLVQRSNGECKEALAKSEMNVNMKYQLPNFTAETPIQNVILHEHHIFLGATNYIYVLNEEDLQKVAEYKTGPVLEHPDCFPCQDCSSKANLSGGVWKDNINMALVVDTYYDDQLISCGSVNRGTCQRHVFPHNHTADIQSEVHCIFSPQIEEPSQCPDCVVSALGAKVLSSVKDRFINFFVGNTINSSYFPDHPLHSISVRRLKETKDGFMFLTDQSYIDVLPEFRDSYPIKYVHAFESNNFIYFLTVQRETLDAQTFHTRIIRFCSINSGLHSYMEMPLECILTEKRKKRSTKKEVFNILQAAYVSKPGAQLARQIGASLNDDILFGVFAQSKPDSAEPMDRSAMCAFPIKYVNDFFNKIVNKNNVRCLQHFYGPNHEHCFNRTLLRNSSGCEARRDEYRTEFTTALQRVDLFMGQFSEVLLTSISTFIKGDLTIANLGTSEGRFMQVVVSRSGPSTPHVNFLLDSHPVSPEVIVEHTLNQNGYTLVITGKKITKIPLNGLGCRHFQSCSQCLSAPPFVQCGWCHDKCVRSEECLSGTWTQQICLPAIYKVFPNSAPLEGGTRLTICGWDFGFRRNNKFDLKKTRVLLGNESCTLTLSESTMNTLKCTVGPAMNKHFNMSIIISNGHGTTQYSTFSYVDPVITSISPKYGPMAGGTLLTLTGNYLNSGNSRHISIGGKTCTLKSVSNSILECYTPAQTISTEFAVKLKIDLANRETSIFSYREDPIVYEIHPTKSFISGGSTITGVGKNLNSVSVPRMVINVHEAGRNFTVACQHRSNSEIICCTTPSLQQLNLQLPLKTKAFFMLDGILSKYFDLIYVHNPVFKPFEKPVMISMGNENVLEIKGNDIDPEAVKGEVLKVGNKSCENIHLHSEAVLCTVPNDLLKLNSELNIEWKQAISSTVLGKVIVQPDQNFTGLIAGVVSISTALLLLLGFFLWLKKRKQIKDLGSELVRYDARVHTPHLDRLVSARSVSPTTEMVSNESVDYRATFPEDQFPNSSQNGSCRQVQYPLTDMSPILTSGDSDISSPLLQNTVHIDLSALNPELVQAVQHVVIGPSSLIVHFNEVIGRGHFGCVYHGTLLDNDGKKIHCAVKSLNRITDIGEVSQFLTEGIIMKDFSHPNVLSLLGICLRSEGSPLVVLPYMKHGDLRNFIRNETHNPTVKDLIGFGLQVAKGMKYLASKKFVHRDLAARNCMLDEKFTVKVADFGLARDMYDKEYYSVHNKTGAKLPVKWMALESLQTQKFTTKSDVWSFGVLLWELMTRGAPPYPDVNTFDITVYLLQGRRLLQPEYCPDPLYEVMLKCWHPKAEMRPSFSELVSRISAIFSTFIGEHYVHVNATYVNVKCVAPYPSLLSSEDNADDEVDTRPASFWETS

As to `CNC(=O)Cn1cc(-c2cnc(N)c3c(-c4ccc(NC(=O)c5cccc(Cl)c5)cc4)csc23)cn1`, the 50% inhibitory concentration (IC50) in [1] is 409 nM.
In the case of `Nc1ncc(-c2ccco2)c2scc(-c3ccc(Oc4ccccc4)cc3)c12`, in data set [1], the IC50 amounted to 767 nM.
Same read-out and setting: for `COCCCn1cc(-c2cnc(N)c3c(-c4ccc(Oc5ccccc5)cc4)csc23)cn1` the value was 280 nM; for `CCn1cc(-c2cnc(N)c3c(-c4ccc(Oc5ccccc5)cc4)csc23)cn1`, 176 nM; for `CCCCc1cnc(N)c2c(-c3ccc(Oc4ccccc4)cc3)csc12`, over 10000 nM.
In the case of `Cn1cc(-c2cnc(N)c3c(-c4ccc(NC(=O)c5cccc(Cl)c5)cc4)csc23)cn1`, the IC50 in data set [1] was determined as 421 nM.
In the case of `Cn1cc(-c2cnc(N)c3c(-c4ccc(Oc5ccccc5)cc4)csc23)cn1`, the IC50 in data set [2] is over 10000 nM; in data set [3], 343 nM; in data set [4], over 10000 nM; in [5], over 10000 nM; in data set [1], 107 nM.
In the case of `Nc1ncc(C2CC2)c2scc(-c3ccc(Oc4ccccc4)cc3)c12`, the IC50 in data set [1] was over 10000 nM.
On to `Nc1ncc(-c2cnn(Cc3ccccc3)c2)c2scc(-c3ccc(Oc4ccccc4)cc3)c12`, for which, in [1], the IC50 was 699 nM.
As to `Nc1ncc(-c2ccccc2)c2scc(-c3ccc(Oc4ccccc4)cc3)c12`, the IC50 in data set [1] is over 10000 nM.
Consider `Nc1ncc(-c2cn[nH]c2)c2scc(-c3ccc(Oc4ccccc4)cc3)c12`, for which, in data set [1], the half-maximal inhibitory concentration (IC50) was found to be 1050 nM.
`CNC(=O)Cn1cc(-c2cnc(N)c3c(-c4ccc(C(=O)Nc5ccccc5)cc4)csc23)cn1`: in data set [1], the IC50 amounted to 137 nM.
For `CC(=O)n1cc(-c2cnc(N)c3c(-c4ccc(Oc5ccccc5)cc4)csc23)cn1`, the half-maximal inhibitory concentration (IC50) in [1] is 454 nM.
`Nc1ncc(-c2ccc(N3CCOCC3)cc2)c2scc(-c3ccc(Oc4ccccc4)cc3)c12`: in data set [1], the half-maximal inhibitory concentration (IC50) is 2300 nM.
On to `CNC(=O)Cn1cc(-c2cnc(N)c3c(-c4ccc(Oc5ccccc5)cc4)csc23)cn1`, for which the 50% inhibitory concentration (IC50) is over 10000 nM in data set [2]; 284 nM in data set [3]; over 10000 nM in [4]; over 10000 nM in data set [5]; 12.8 nM in data set [1]. Besides, the area under the curve AUC(0-t) amounted to 1460 ng·h/mL in [6] and 1370 ng·h/mL in data set [19]. Besides, the Vz in the data set with Rattus norvegicus turned out to be 13.3206 L/kg. The values for the Tmax in data set [7] and in [13] were 6.6 min and 40.2 min, respectively. For the same compound, the Cmax in data set [8] stood at 856 ng/mL; in data set [16], 2550 ng/mL. The MRT in [9] worked out at 88.8 min; in [12], 25.8 min. Further, the half-life in data set [10] was 21.6 min; in data set [15], 60.6 min. The bioavailability in [11] stood at 23.4%. The same compound had a clearance in data set [14] of 28.6 mL/min/kg. Further, in data set [17], the Vd is 0.9 L/kg. Moreover, the apparent clearance (CL/F) in [18] is 145 mL/min/kg.
`CN(C)S(=O)(=O)n1cc(-c2cnc(N)c3c(-c4ccc(Oc5ccccc5)cc4)csc23)cn1`: in [1], the IC50 is 528 nM.
As to `CNC(=O)Cn1cc(-c2cnc(N)c3c(-c4cccc(C(=O)Nc5ccccc5)c4)csc23)cn1`, the IC50 in data set [1] was determined as 291 nM.
Take `Nc1ncc(-c2ccncc2)c2scc(-c3ccc(Oc4ccccc4)cc3)c12`: the half-inhibitory concentration (IC50) in data set [1] amounted to 1950 nM.
As for `COc1ccc2cc(-c3cnc(N)c4c(-c5ccc(Oc6ccccc6)cc5)csc34)ccc2c1`, the 50% inhibitory concentration (IC50) in data set [1] is over 10000 nM.
For the compound `Nc1ncc(-c2ccc(Oc3ccccc3)cc2)c2scc(-c3ccc(Oc4ccccc4)cc3)c12`, in data set [1], the half-inhibitory concentration (IC50) is over 10000 nM.
For the compound `CCCCn1cc(-c2cnc(N)c3c(-c4ccc(Oc5ccccc5)cc4)csc23)cn1`, the half-inhibitory concentration (IC50) in data set [1] amounted to 387 nM.

For orientation: IC50 means the concentration that inhibits the measured activity by half. The AUC(0-t) is the area under the concentration-time curve up to a stated or last time point. Read a high AUC(0-t) as high exposure. Broadly, the Tmax is the time from dosing to the highest level. The term Cmax denotes the highest concentration seen after dosing. By MRT is commonly meant a mean duration of stay, worked out from the concentration-time curve. In general, half-life refers to the time needed for the level to fall by half in the phase considered. Read a low half-life as fast loss. As a reminder, the bioavailability is dose-corrected exposure relative to a reference, in per cent. The clearance is the volume of plasma or blood freed of the substance per unit of time. What is called CL/F is the apparent clearance, not corrected for the fraction that reaches the circulation.

The values are drawn from ChEMBL document CHEMBL3603780, “Discovery of thieno[3,2-c]pyridin-4-amines as novel Bruton's tyrosine kinase (BTK) inhibitors” (Bioorg Med Chem, 2015).
